In brackets after ≈: the same amount, converted by molar mass. Activity calls are given as the source filed them. No cut-off for these calls is given here.

The test system of data set [1] is Escherichia coli. Put plainly: Antibacterial activity against Escherichia coli ATCC 25922 assessed as inhibition of bacterial growth by broth microdilution method. The format is functional.
In data set [2] the test system is Acinetobacter baumannii. As to the kind of experiment: Antibacterial activity against Acinetobacter baumannii ATCC 19606 assessed as inhibition of bacterial growth by broth microdilution method. The format is functional.
The test system of data set [3] is Pseudomonas aeruginosa. Put plainly: Antibacterial activity against Pseudomonas aeruginosa ATCC 27853 assessed as inhibition of bacterial growth by broth microdilution method. The format is functional.
For data set [4], the system named is Cell membrane. As to the kind of experiment: Induction of cell membrane permeability Staphylococcus epidermidis clinical isolate 23 assessed as depolarized cells at 3.125 ug/ml by Texas Red-H/FITC-H staining based flow cytometry (reference value: 2.7%). The format is subcellular. The settings on record: dose 3.125 µg/ml. An outline of the steps:
(§1)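 Clinical S. epidermidis no. 23 cells were first stained with DiOC2, then treated with compound. Membrane potential was read by flow cytometry within 15 min: red marks polarized cells, green marks depolarized cells. Controls were DiOC2-only cells (negative), CCCP (positive), and daptomycin at 0.4 μg/mL as a depolarizing reference.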

Data set [5] relates to Staphylococcus epidermidis. As to the kind of experiment: Antibiofilm activity against Staphylococcus epidermidis clinical isolates assessed as inhibition of biofilm formation measured after 24 hrs by confocal laser scanning microscopy analysis. The format is functional.
Data set [6] is described as follows: Selectivity index, ratio of IC50 for cytotoxicity against human BJ cells to MIC for antibacterial activity against multidrug resistant Staphylococcus epidermidis clinical isolates. The class given is toxicity, cell-based. As to conditions: read-out: Selectivity Index. The method, boiled down: (§2)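 SI is IC50 divided by the mean MIC across clinical multidrug-resistant S. epidermidis isolates (81 strains). IC50 came from an MTT assay after 24 h treatment of H9c2 cardiomyocytes or BJ skin fibroblasts, n = 3. MIC was measured by broth microdilution.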

Data set [7] has as its system Cell membrane. As to the kind of experiment: Induction of cell membrane permeability Staphylococcus epidermidis clinical isolate 23 assessed as residual polarized cells at 1.6 ug/ml by Texas Red-H/FITC-H staining based flow cytometry (reference value: 69.6%). The format is subcellular. The settings on record: dose 1.6 µg/ml. An outline of the steps:
(§3)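 Cells stained with DiOC2, then exposed to test agent (0.8, 1.6, 3.125 μg/mL tested); CCCP positive control, daptomycin 0.4 μg/mL reference depolarizer, DiOC2-only negative control. Membrane potential read by flow cytometry as red (polarized) versus green (depolarized) cell populations; depolarization assessed within 15 min.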

A short description of data set [8]: Selectivity index, ratio of IC50 for cytotoxicity against rat H9c2 cells to MIC for antibacterial activity against multidrug resistant Staphylococcus epidermidis clinical isolates. The class given is toxicity, cell-based. The settings on record: read-out: Selectivity Index. An outline of the steps:
as §2

Data set [9] has as its system Staphylococcus epidermidis. Put plainly: Antibiofilm activity against Staphylococcus epidermidis clinical isolate 25 assessed as inhibition of biofilm formation measured after 24 hrs by confocal laser scanning microscopy analysis. The format is functional. The method, boiled down:
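Clinical S. epidermidis strain no. 25 biofilm exposed to compound for 24 h, stained with FilmTracer SYPRO Ruby biofilm matrix stain, and imaged by confocal microscopy. Untreated compact biofilm served as control.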

Data set [10] has as its system Cell membrane. Put plainly: Induction of cell membrane permeability Staphylococcus epidermidis clinical isolate 23 assessed as depolarized cells at 1.6 ug/ml by Texas Red-H/FITC-H staining based flow cytometry (reference value: 2.7%). The format is subcellular. As to conditions: dose 1.6 µg/ml. The method, boiled down:
as §3

Data set [11] can be described thus: Selectivity index, ratio of IC50 for rat H9c2 cells to IC50 for human BJ cells. The class given is toxicity. The settings on record: H9c2 cells and BJ cells, read-out: Ratio IC50.
Data set [12] deals with Staphylococcus epidermidis. Put plainly: Bacteriostatic activity Staphylococcus epidermidis clinical isolate 44 at 0.4 to 25 ug/ml measured upto 1000 mins by broth microdilution method. The class given is functional, organism-based. As to conditions: dose 0.4-25 µg/ml.
For data set [13], the system named is Staphylococcus epidermidis. Put plainly: Antibiofilm activity against Staphylococcus epidermidis clinical isolates assessed as eradication of existing biofilms measured after 24 hrs by confocal laser scanning microscopy analysis. The class given is functional.
For data set [14], the system named is Cell membrane. Put plainly: Induction of cell membrane permeability Staphylococcus epidermidis clinical isolate 23 assessed as depolarized cells at 0.8 ug/ml by Texas Red-H/FITC-H staining based flow cytometry (reference value: 2.7%). The class given is subcellular. The settings on record: dose 0.8 µg/ml. The method, boiled down:
as §1

The subject of data set [15] is Cell membrane. Put plainly: Induction of cell membrane permeability Staphylococcus epidermidis clinical isolate 23 assessed as residual polarized cells at 0.8 ug/ml by Texas Red-H/FITC-H staining based flow cytometry (reference value: 69.6%). The class given is subcellular. The settings on record: dose 0.8 µg/ml. An outline of the steps: as §1
In data set [16] the test system is Staphylococcus epidermidis. As to the kind of experiment: Antibacterial activity against multidrug-resistant and biofilm producer Staphylococcus epidermidis ATCC 35984 assessed as inhibition of bacterial growth by broth microdilution method. The class given is functional. An outline of the steps:
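Preliminary MIC screen by broth microdilution against three reference strains (methicillin-susceptible, multidrug-resistant/biofilm-producing S. epidermidis, and biofilm-producing S. aureus); MIC reported in μg/mL.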

For data set [17], the system named is Cell membrane. As to the kind of experiment: Induction of cell membrane permeability Staphylococcus epidermidis clinical isolate 23 assessed as depolarized cells by Texas Red-H/FITC-H staining based flow cytometry (reference value: 2.7%). The class given is subcellular. The method, boiled down: (§4)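 Membrane potential read by flow cytometry. Bacteria were stained with DiOC2, then exposed to the agent; red fluorescence marks polarized cells and green marks depolarized cells. CCCP served as the positive control and daptomycin as the depolarizing reference at 0.4 μg/mL. Test concentrations were 0.8, 1.6 and 3.125 μg/mL, with a 15 min exposure.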

For data set [18], the system named is Cell membrane. Put plainly: Induction of cell membrane permeability Staphylococcus epidermidis clinical isolate 23 assessed as residual polarized cells by Texas Red-H/FITC-H staining based flow cytometry (reference value: 69.6%). The format is subcellular. The method, boiled down:
as §4

Data set [19] relates to Cell membrane. As to the kind of experiment: Induction of cell membrane permeability Staphylococcus epidermidis clinical isolate 23 assessed as depolarized cells at 0.4 ug/ml by Texas Red-H/FITC-H staining based flow cytometry (reference value: 2.7%). The settings on record: dose 0.4 µg/ml. The class given is subcellular. An outline of the steps:
as §4

Data set [20] relates to Cell membrane. Put plainly: Induction of cell membrane permeability Staphylococcus epidermidis clinical isolate 23 assessed as residual polarized cells at 0.4 ug/ml by Texas Red-H/FITC-H staining based flow cytometry (reference value: 69.6%). The class given is subcellular. The settings on record: dose 0.4 µg/ml. An outline of the steps: as §4

For `O=S(=O)(NC1CCN(CCC(Oc2cccc(C(F)(F)F)c2)c2ccccc2)CC1)c1cccc(Cl)c1` (racemic), the MIC in data set [1], in [2] and in [3] was no less than 25 µg/mL throughout.

Take `O=C(Nc1cccc(Cl)c1)NC1CCN(CCC(Oc2ccc(C(F)(F)F)cc2)c2cccs2)CC1` (racemic): the Activity in data set [4] was determined as 55.2%; in [7], 1.9%; in data set [10], 72.4%; in [14] it was 34.7%; in [15] it was 43.5%. Moreover, the MIC in [1], in data set [2] and in [3] was greater than 50 µg/mL in each case. Also, the MBIC90 in data set [5] was 31.25 µg/mL. Moreover, the selectivity ratio in data set [6] is 7.5; in data set [8] it was 15.3; in data set [11], 2. Also, the MBIC in data set [9] came out at 7.8 µg/mL. The result in data set [12] was Active. Also, the MBEC90 in [13] is 31.25 µg/mL.

In the case of `O=S(=O)(NC1CCN(CCC(Oc2ccc(C(F)(F)F)cc2)c2cccs2)CC1)c1cccc(Br)c1` (racemic), the MIC in [16] stood at 0.4 µg/mL (≈ 0.663 µM).

Regarding `O=S(=O)(NC1CCN(CCC(Oc2ccc(C(F)(F)F)cc2)c2cccs2)CC1)c1cccc(C(F)(F)F)c1` (racemic), the MIC in data set [16] is 0.2 µg/mL (≈ 0.337 µM).

On to `N#CC(C#N)=NNc1cccc(Cl)c1`, for which the results for the Activity in data set [17] and in [18] were 73.4% and 0.1%, respectively.

As to `O=S(=O)(NC1CCN(CCC(Oc2ccc(C(F)(F)F)cc2)c2ccccc2)CC1)c1cccc(Cl)c1` (racemic), the MBIC90 entry in data set [5] is given as “>=125 ug ml-1”. Further, the selectivity ratio in [6] came out at 0.4; in [8], 0.7; in data set [11], 2. The MBEC90 result in data set [13] was “>=125 ug ml-1”.

Regarding `O=S(=O)(NC1CCN(CCC(Oc2ccc(C(F)(F)F)cc2)c2cccs2)CC1)c1cccc(Cl)c1` (racemic), in data set [5], the MBIC90 result is reported as “>=125 ug ml-1”. For the same compound, the selectivity ratio came out at 1 in data set [6], 2.8 in data set [8] and 2 in data set [11]. In addition, the MBEC90 result in data set [13] is listed as “>=125 ug ml-1”.

For the compound `CCCCCCCCCC(=O)N[C@@H](Cc1c[nH]c2ccccc12)C(=O)N[C@H](CC(N)=O)C(=O)N[C@@H](CC(=O)O)C(=O)N[C@@H]1C(=O)NCC(=O)N[C@@H](CCCN)C(=O)N[C@@H](CC(=O)O)C(=O)N[C@H](C)C(=O)N[C@@H](CC(=O)O)C(=O)NCC(=O)N[C@H](CO)C(=O)N[C@@H]([C@H](C)CC(=O)O)C(=O)N[C@@H](CC(=O)c2ccccc2N)C(=O)O[C@@H]1C`, the figures for the Activity in [19] and in data set [20] were 7.2% and 1.3%, respectively.

As for `CC(=O)NC[C@H]1CN(c2ccc(N3CCOCC3)c(F)c2)C(=O)O1` [LINEZOLID], the MBIC90 in data set [5] turned out to be 50 µg/mL. The selectivity ratio in data set [8] stood at 7.3. Besides, in [12], the outcome was Active. In addition, the MBEC90 in data set [13] is 50 µg/mL.
